As a reminder, the inhibition is the drop in the measured response relative to a control, in per cent.

The source made the active and inactive calls.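 How the source made its calls, unless noted: active means visually confirmed hit in the image check and inhibition above 20%; inconclusive means visually confirmed hit but inhibition not above 20%; inactive means no visual hit in the image check.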

A short description of assay [1]: inhibitors of TNFa-induced NFkB p65 translocation, primary screen, imaging, HUVEC, MLSMR starter and 10KST1 sets (AID 438;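 active means inhibition above 20% together with a positive visual image hit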;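 further: compound added about 3h40 before a 20 min TNFalpha stimulation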;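 on inhibition: signal is the nuclear over cytoplasmic p65 intensity ratio per well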). The conditions noted are these: HUVEC TNFa-induced p65 nuclear translocation; cell count: measured here: nuclei count (cytotoxicity indicator), at 2.08 µM; inhibition: at 2 µM, stronger effect = higher value, 0% TNFa-plus-vehicle, 100% no-TNFa wells.
Assay [2] in a line: endothelial E-selectin expression blockers – imaging, HUVEC, immunofluorescence, MLSMR starter and 10KST1 sets, primary screen (AID 487).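 On inhibition: signal is fraction of cell area covered by stained E-selectin grains.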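 On nuclei count: 100% = median nuclei count of all wells on the same plate.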 The conditions noted are these: HUVEC TNFalpha-induced E-selectin immunofluorescence imaging, at 2 µM; inhibition: stronger effect = higher value; nuclei count: measured here: cell number, toxicity.
A short description of assay [3]: Primary imaging screen for DUSP6 inhibitors that restore phospho-Erk in transfected HeLa cells, chemical complementation (AID 609;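 active means compounds giving at least 50% inhibition in the cell-based MKP-3 phosphatase rescue imaging test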;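 on inhibition: phospho-Erk level distribution per well compared with pooled transfected vehicle control wells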). The settings on record: HeLa MKP-3 transfected, phospho-Erk imaging KS statistic, at 10 µM, cells stimulated with TPA for 15 min.
The target of assay [4] is Dual specificity protein phosphatase 6 (Homo sapiens) (UniProt Q16828). The description is as above. The conditions noted are these: HeLa MKP-3 transfected, phospho-Erk imaging KS statistic; at 10 µM; stronger effect = higher value; cells stimulated with TPA for 15 min.
Dual specificity protein phosphatase 6 (Homo sapiens), sequence (Q16828 whole entry, looked up): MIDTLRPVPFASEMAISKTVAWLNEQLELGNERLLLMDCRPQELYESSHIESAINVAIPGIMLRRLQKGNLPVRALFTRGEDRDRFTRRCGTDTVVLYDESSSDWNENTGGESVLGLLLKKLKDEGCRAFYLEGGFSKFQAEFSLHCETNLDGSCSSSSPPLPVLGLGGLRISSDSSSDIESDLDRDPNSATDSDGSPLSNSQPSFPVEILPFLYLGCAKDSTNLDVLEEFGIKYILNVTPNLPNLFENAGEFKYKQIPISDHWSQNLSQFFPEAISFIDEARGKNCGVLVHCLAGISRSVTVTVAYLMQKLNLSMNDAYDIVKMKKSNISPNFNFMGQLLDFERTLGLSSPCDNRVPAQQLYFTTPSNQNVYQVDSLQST
Assay [5] addresses Voltage-gated potassium channel subunit beta-2 (Rattus norvegicus) (UniProt P62483). Kind of assay: inhibitors of rat Kvbeta2 reductase activity – biochemical, NADPH fluorescence, primary screen (AID 622;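 active means fluorescence slope higher than the sample average by over 3 SD, cut at about -0.22 in these data, passing the limit was not always enough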;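 further: slope of raw intensity against log time taken from 70 to 1610 s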). The conditions noted are these: recombinant KvBeta, 4-cyanobenzaldehyde reduction, at 10 µM, stronger effect = higher value.
Assay [6] shares this target. Put plainly: enhancers of rat Kvbeta2 NADPH turnover – biochemical, NADPH fluorescence, primary screen (AID 623;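 active means NADPH fluorescence slope more negative than the mean of all samples by about 3 SD, 99.7% confidence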;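 further: fluorescence intensity change per second fitted from 20 to 320 s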). The settings on record: Recombinant KvBeta, NADPH fluorescence decrease slope, 10 min; at 10 µM; stronger effect = lower value.
For assay [7], the target named is Alpha-2C adrenergic receptor (Homo sapiens) (UniProt P18825). Put plainly: compounds altering alpha2C-coupled GIRK flux – cell-based, HEK293 alpha2C/GIRK1/2, thallium flux, primary screen (AID 624;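 active means fluorescence slope after compound addition differing from the mean of all screened samples at 99.7% confidence, in either direction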;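 further: slope of fluorescence ratio to pre-addition baseline per second over 15 to 24 s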). The settings on record: thallium flux BTC fluorescence, at 10 µM, actives lie on both sides.
Alpha-2C adrenergic receptor (Homo sapiens), sequence (P18825 whole entry, looked up): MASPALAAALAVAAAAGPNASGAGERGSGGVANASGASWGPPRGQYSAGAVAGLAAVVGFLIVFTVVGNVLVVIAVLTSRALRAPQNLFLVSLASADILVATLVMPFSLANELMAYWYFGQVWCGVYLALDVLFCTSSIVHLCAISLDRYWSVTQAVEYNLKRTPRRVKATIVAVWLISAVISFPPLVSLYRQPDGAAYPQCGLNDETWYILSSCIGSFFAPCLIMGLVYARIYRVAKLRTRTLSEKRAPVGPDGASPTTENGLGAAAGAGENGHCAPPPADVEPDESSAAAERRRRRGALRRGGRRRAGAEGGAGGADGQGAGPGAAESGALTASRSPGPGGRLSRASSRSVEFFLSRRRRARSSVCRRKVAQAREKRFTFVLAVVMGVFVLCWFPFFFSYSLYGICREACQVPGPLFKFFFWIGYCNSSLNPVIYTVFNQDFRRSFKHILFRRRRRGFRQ
Assay [8] in a line: inhibitors of larval lipid processing in zebrafish, primary screen, whole organism, PED6 fluorescence, gall bladder and intestine (AID 686;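 active means a full or partial loss of lipid-probe fluorescence in the fish gall bladder, intestine or both, judged by eye; inactive means no fluorescence loss, or compound toxic to the fish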;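 further: larvae 5 to 7 days old with five fish per well; signal comes from phospholipase A2 cleavage of quenched PED6 carried via bile; overnight exposure to compound and PED6 before scoring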). The conditions noted are these: Zebrafish larvae PED6 lipid processing, fluorescence scoring; screened at 20 µM (by protocol). Summed up:
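system = live zebrafish larvae aged 5-7 days, whole organism | probe or stimulus = ingested quenched lipid PED6 at 100 nM | doses = 20 µM single dose | timing = overnight exposure | detection = fluorescence microscopy with visual scoring of gall bladder and intestine | read-out = visual per-well fluorescence inhibition score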

The nature of assay [9]: loss of swimming-algae plug formation – whole organism, Chlamydomonas reinhardtii, WT vs cilia-less mutant, absorbance, 96-well, primary screen (AID 463189;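 active means inhibition at or above 50% relative to wild type and mutant plate controls; inactive means inhibition below 50%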;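 further: 0% = wild type cc124 cells in DMSO and 100% = ciliumless bld1 mutant cells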). The settings on record: Chlamydomonas reinhardtii gravitaxis, OD600 absorbance, 2 days; at 10 µM; stronger effect = higher value.
Setting [10] is: measured here: cell density z-score.
Where [11] appears, read: measured here: nuclear c-Myc green intensity z-score.
The mark [12] stands for this setting: measured here: nuclear pErk red intensity z-score, stronger effect = higher value.

Voltage-gated potassium channel subunit beta-2 (Rattus norvegicus), sequence (P62483 whole entry, looked up): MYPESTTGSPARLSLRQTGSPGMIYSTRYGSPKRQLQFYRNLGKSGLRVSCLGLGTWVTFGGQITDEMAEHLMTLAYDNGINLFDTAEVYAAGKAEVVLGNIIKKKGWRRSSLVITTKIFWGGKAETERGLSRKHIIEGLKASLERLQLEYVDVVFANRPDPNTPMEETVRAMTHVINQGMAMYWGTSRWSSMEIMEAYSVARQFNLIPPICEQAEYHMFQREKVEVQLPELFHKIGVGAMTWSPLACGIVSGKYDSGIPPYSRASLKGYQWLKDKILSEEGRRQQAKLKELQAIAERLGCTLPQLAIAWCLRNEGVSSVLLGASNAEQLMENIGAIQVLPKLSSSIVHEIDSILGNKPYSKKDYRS

For the molecule `COC(=O)CC1=C(C(=O)OC)C(c2ccncc2)C(C#N)=C(N)O1` (stereo unspecified), the cell count in assay [1] worked out at 492. Moreover, the inhibition in assay [1] was -3.8% (inactive); in assay [2] it was -58.7% (inactive); in assay [4], 16.8% (inactive); in assay [9], 24.5% (inactive). The same molecule showed a nuclei count in assay [2] of 157%. Moreover, the z-score is 1.74 in assay [3] (setting [10]), -0.108 in [3] (setting [11]) and -0.84 in assay [3] (setting [12]). Besides, the fluorescence slope in assay [5] was -0.366 (inactive). Besides, the NADPH fluorescence slope in [6] is 1e-05 (inactive). Also, the slope in assay [7] was 0.00477 (inactive). The molecule was called inactive in assay [8].
For the molecule `CC1CN(c2oc(-c3ccccc3Cl)nc2C#N)CC(C)O1` (stereo unspecified), the cell count in assay [1] worked out at 355. In addition, the inhibition in assay [1] was -5.2% (inactive); in assay [2] it was -154% (inactive); in [4], -0.159% (inactive); in [9], -9.38% (inactive). In assay [2], this molecule had a nuclei count of 83.5%. Moreover, the z-score was -0.0257 in [3] (setting [10]), -0.411 in [3] (setting [11]) and -1.37 in [3] (setting [12]). In [5], the fluorescence slope was -0.433 (inactive). The NADPH fluorescence slope in [6] was -9.2e-06 (inactive). Moreover, in assay [7], the slope was 0.00575 (inactive). In addition, the result in assay [8] was inactive.
For `CCCC1C2C(=O)N(c3ccccc3OC)C(=O)C2ON1c1ccccc1` (stereo unspecified), in assay [1], the cell count came to 329. The inhibition was -20.4% (inactive) in assay [1], -107% (inactive) in assay [2], 11.3% (inactive) in assay [4] and 32.4% (inactive) in assay [9]. For the same molecule, the nuclei count in [2] was 93.8%. The z-score in assay [3] (setting [10]) came to 1.11; in [3] (setting [11]), 1.02; in assay [3] (setting [12]), 0.149. Also, the fluorescence slope in [5] was -0.536 (inactive). The NADPH fluorescence slope in assay [6] is -2.6e-05 (inactive). For the same molecule, the slope in assay [7] was 0.00508 (inactive). Further, the molecule was called inactive in [8].
Take `Cc1[nH]c(=O)[nH]c(=O)c1S(=O)(=O)N1CCCC1`: the cell count in assay [1] stood at 473. Also, the inhibition is -7.5% (inactive) in assay [1], -107% (inactive) in [2], -3.98% (inactive) in assay [4] and -0.601% (inactive) in assay [9]. In assay [2], this molecule had a nuclei count of 116%. Moreover, the z-score in assay [3] (setting [10]) is -1.16; in assay [3] (setting [11]), 0.0534; in assay [3] (setting [12]) it was 0.397. The fluorescence slope in assay [5] is -0.476 (inactive). In addition, in assay [6], the NADPH fluorescence slope was -0.000255 (inactive). Moreover, the slope in assay [7] is 0.00533 (inactive). Besides, the result in assay [8] was inactive.
Turning to `COc1cc(OC)cc(C(=O)N2CCC(N3CCN(c4ccccc4)CC3)CC2)c1`, the cell count in assay [1] stood at 382. Moreover, the inhibition was -13.9% (inactive) in assay [1], -114% (inactive) in assay [2], 12.7% (inactive) in [4] and -4.18% (inactive) in assay [9]. The nuclei count in assay [2] was determined as 122%. The figures for the z-score in assay [3] (setting [10]), in [3] (setting [11]) and in assay [3] (setting [12]) were 1.61, -0.715 and -0.404, respectively. The fluorescence slope in assay [5] was -0.342 (inactive). Also, the NADPH fluorescence slope in [6] is 5.8e-05 (inactive). The slope in assay [7] was 0.00556 (inactive). In addition, the result in [8] was inactive.
With `Cn1ncc2nnn(-c3ccccc3)c(=O)c21`, the cell count in [1] was found to be 492. For the same molecule, the inhibition in [1] was -0.2% (inactive); in assay [2] it was -10.3% (inactive); in [4], -1.12% (inactive); in assay [9], -10.6% (inactive). Further, the nuclei count in [2] is 107%. Also, the z-score in assay [3] (setting [10]) was -0.32; in assay [3] (setting [11]), 1.71; in [3] (setting [12]), -1.2. Besides, in assay [5], the fluorescence slope is -0.497 (inactive). Besides, in [6], the NADPH fluorescence slope is -0.000269 (inactive). The slope in assay [7] is 0.00475 (inactive). Moreover, the call in [8] was inactive.
As for `CC1(C)Cc2c(sc3nc4n(c(=O)c23)CCC4)CO1`, the cell count in [1] was 700. The inhibition in assay [1] was -9.4% (inactive); in assay [2] it was 43.7% (inactive); in assay [4] it was 2.71% (inactive); in assay [9], -8.7% (inactive). The molecule also registered a nuclei count in assay [2] of 159%. Also, the z-score was -1.3 in assay [3] (setting [10]), 1.46 in assay [3] (setting [11]) and 1.2 in assay [3] (setting [12]). Further, the fluorescence slope in assay [5] is -0.377 (inactive). Also, the NADPH fluorescence slope in [6] is -6e-05 (inactive). In addition, the slope in assay [7] is 0.00549 (inactive). For the same molecule, the molecule was called inactive in assay [8].
